HSF1_inh = HSF1 inhibition; AID 2098; NIH3T3-HGL HSE-luciferase, MG132-induced, luminescence 8 h; stronger effect = lower value; hit rate 0.77% among 300,000; activity change, negative = inhibition, % at 7.5 µM (by protocol);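 active means more than half of replicate wells show activity change below -50%, luminescence cut by over half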;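 further: luciferase reports HSF-1 transcriptional activity via heat shock element; 0% = median of DMSO wells and -100% = zero luminescence signal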
HSF1_activator = increases HSF-1 driven luciferase reporter signal. AID 504408. NIH3T3-HGL HSF-1 luciferase reporter, MG132, 8 h; 100% = twice DMSO control signal. activation, % at 9 µM. hit rate 1.7% among 300,000;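 active means mean replicate activation of at least 50% with a set share of replicates each reaching 50%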;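 further: 0% = median of the neutral control wells and 100% = twice that signal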
HCV_NS3_hel_inh = blocks Hepatitis C virus NS3 helicase unwinding; NS3 helicase DNA unwinding, Cy5 molecular beacon fluorescence; inhibition, % at 10.9 µM; hit rate 0.56% among 290,000; AID 1800;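 active means inhibition above the mean of all tested compounds plus 3 SD, set per campaign, cut at about 35% in these data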;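 further: 0% = DMSO wells and 100% = thioflavine S control wells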
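test system = hepatitis C virus NS3 helicase domain fragment enzyme | reagent = annealed dual-labelled DNA beacon duplex, ATP-started | times = 1 h at 25 °C | detection = Cy5 fluorescence, 0 and 60 min reads | read-out basis = percent inhibition from t60/t0 fluorescence ratio | control set = DMSO and thioflavine S | replication = one well per compound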
Lipid_droplet = hepatic lipid droplet formation modulation; hit rate 0.4% among 240,000; inhibition, % at 6.5 µM; AML12 mouse hepatocytes, oleate lipid droplets, BODIPY imaging; AID 1656;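 active means lipid droplet intensity inhibited by at least 50%, with more than 500 cells counted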
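Assay system: AML12 hepatocytes (mouse); Probe or stimulus: oleic acid at 100 µM to induce lipid droplet formation; Dosing: compound at 6.5 µM only; Schedule: compound with oleate, overnight; Detection: fluorescence imaging, 20x objective, two fields per well; Measure: % inhibition of lipid droplet signal.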
HSP90_inh = HSP90 refolding inhibition in rabbit reticulocyte lysate. hit rate 0.91% among 290,000. inhibition, % at 5.6 µM. luciferase refolding luminescence, 3 h. AID 1789;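 active means inhibition above the screen-wide mean plus 3 SD, computed separately per campaign, cut at about 16% in these data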;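 further: 0% = DMSO wells and 100% = 60 µM geldanamycin wells; inhibitors lower the luminescence because luciferase stays unfolded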
NS3_hel_confirm = HCV NS3 helicase inhibition, confirmation assay; inhibition, % at 10.9 µM; NS3 helicase DNA unwinding, Cy5 molecular beacon fluorescence; shares compounds with HCV_NS3_hel_inh; hit rate 31% among 1,600;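 active means inhibition above the mean of all tested compounds plus 3 SD, cutoff set per campaign, cut at about 36% in these data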
FID_counter_trip = intercalator displacement, NS3 helicase counter-screen; shares compounds with HCV_NS3_hel_inh; DNA fluorescent intercalator displacement, fluorescence; inhibition, % at 7.9 µM; hit rate 4% among 1,600; AID 1945; in the data active means inhibition above about 37%;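 further: 0% = vehicle and 100% = reference compound; higher means more displacement of ethidium bromide from the DNA hairpin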
DNA_FID_DR = counter-screen for HCV NS3 helicase inhibitors: DNA intercalator displacement dose response; shares compounds with HCV_NS3_hel_inh; fluorescent intercalator displacement from DNA, fluorescence; IC50, µM; 120 tested, under 10 active; AID 2172; call rule not given here
The depositor's hits bear a star; i = inactive; nt = no result shown. A selection: hits, their analogues and other compounds. The true share with any hit is near 3.8%.

SMILES HSF1_inh HSF1_activator HCV_NS3_hel_inh Lipid_droplet HSP90_inh NS3_hel_confirm FID_counter_trip others
CC[n+]1c(/C=C/C=C/c2ccc(N(C)C)cc2)sc2ccccc21 -3.7 -27.5 48.1* -98.6 2.3 107.3* 36.0
COc1cccc(N=Cc2c(O)n(Cc3ccco3)c(=O)[nH]c2=O)c1 8.4 32.7 17.0 19.1 0.5 nt nt
CN1C(=O)C(=Cc2ccccc2OCc2ccccc2Cl)C(=O)N(C)C1=O -0.9 -7.9 0.6 1.0 0.7 nt nt
COc1ccc(N2C(=O)NC(=O)/C(=C/c3ccc([N+](=O)[O-])s3)C2=O)cc1 20.8 64.3* 38.5* 1.0 0.3 50.1* 0.2 DNA_FID_DR=i
Cc1cccc(N2C(=O)NC(=O)/C(=C/c3ccc(-c4ccc(C(=O)O)c(Cl)c4)o3)C2=O)c1 nt nt 37.3* -12.7 0.6 -22.4 13.6
O=c1nc(/C=C/c2ccc(Cl)cc2Cl)cc(C(F)(F)F)[nH]1 6.2 11.1 46.4* -0.8 8.2 70.4* -16.4
